Publication PMC8083113 (Journal of medicinal chemistry, 2021)
Read-outs that look alike come from different tables or passages of the source. Values belong to the molecule of their own block, whether it stands above or below them.

How the values were obtained:
STAT3 [1] = molecular target: T1, STAT3 (Homo sapiens, UniProt P40763); test: Western blot of STAT3 in BxPC-3; assay type: cell-based; conditions: for effect on STAT3 expression: BxPC-3, 16 h, XD2–162 up to 5 μM, 1–6 at 0.5 μM
How it was run: (§1)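 BxPC-3 cells (500 × 10^3/well) are treated with the test compound (concentrations up to 5 μM) for 16 h. They are lysed at 4 °C by sonication in Tris/NaCl/Triton X-100/SDS buffer, pH 7.4, with protease and phosphatase inhibitors. Protein is measured by BCA, run on 10 or 12% gels and transferred to PVDF. Blots are probed overnight at 4 °C for STAT3/pSTAT3 (1:1000) and GAPDH (1:4000), imaged by near-infrared fluorescence, and quantified by densitometry.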

[2] = Table S4; cited from earlier work
BxPC-3 [3] = test: MTT cytotoxicity assay in BxPC-3; assay type: cell-based
How it was run: (§2)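 Cells (3000–6000/well) are seeded and left overnight, then exposed to the test compound or DMSO vehicle for 3 days. MTT (3 mg/ml) is added for 3 h at 37 °C, and the formazan is dissolved in DMSO and read at 570 nm. IC50 comes from dose-response curves from three independent experiments, reported as mean ± SD.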

pSTAT3 = test: Western blot of pSTAT3 in BxPC-3; assay type: cell-based; conditions: BxPC-3, 16 h treatment
How it was run: as §1

ZFP91 = ZFP91 (Homo sapiens, UniProt Q96JP5+Q96SW2); test: Western blot of ZFP91 in BxPC-3; assay type: cell-based
ZFP91, sequence (Q96JP5 whole entry): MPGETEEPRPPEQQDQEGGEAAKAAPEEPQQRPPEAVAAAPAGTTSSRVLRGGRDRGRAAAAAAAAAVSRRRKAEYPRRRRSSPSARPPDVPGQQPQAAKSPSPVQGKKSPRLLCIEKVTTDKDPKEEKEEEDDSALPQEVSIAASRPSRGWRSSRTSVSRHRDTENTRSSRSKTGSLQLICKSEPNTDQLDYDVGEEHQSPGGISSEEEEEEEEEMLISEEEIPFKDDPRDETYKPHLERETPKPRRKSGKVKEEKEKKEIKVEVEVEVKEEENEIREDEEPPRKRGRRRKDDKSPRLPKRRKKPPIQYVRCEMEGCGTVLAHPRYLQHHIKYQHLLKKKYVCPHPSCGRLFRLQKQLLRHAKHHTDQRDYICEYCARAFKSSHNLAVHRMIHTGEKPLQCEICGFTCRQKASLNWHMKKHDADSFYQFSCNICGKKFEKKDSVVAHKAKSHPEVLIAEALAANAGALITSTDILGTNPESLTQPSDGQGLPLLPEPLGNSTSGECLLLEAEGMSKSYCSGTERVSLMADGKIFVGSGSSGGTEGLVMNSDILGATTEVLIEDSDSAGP
ZFP91, sequence (Q96SW2 whole entry): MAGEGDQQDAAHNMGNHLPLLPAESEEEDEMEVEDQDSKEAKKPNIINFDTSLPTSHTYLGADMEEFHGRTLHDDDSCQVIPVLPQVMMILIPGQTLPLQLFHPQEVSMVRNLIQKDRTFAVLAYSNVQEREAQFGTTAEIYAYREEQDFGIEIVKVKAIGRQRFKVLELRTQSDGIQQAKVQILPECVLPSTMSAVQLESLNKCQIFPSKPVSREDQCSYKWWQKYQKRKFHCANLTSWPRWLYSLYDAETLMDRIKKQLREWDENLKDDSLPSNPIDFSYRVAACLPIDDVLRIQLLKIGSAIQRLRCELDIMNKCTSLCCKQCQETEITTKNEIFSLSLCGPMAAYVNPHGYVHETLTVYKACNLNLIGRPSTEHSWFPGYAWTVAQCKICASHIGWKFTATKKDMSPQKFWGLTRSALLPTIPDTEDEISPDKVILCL
ZFP91, sequence (Q16531 whole entry partner): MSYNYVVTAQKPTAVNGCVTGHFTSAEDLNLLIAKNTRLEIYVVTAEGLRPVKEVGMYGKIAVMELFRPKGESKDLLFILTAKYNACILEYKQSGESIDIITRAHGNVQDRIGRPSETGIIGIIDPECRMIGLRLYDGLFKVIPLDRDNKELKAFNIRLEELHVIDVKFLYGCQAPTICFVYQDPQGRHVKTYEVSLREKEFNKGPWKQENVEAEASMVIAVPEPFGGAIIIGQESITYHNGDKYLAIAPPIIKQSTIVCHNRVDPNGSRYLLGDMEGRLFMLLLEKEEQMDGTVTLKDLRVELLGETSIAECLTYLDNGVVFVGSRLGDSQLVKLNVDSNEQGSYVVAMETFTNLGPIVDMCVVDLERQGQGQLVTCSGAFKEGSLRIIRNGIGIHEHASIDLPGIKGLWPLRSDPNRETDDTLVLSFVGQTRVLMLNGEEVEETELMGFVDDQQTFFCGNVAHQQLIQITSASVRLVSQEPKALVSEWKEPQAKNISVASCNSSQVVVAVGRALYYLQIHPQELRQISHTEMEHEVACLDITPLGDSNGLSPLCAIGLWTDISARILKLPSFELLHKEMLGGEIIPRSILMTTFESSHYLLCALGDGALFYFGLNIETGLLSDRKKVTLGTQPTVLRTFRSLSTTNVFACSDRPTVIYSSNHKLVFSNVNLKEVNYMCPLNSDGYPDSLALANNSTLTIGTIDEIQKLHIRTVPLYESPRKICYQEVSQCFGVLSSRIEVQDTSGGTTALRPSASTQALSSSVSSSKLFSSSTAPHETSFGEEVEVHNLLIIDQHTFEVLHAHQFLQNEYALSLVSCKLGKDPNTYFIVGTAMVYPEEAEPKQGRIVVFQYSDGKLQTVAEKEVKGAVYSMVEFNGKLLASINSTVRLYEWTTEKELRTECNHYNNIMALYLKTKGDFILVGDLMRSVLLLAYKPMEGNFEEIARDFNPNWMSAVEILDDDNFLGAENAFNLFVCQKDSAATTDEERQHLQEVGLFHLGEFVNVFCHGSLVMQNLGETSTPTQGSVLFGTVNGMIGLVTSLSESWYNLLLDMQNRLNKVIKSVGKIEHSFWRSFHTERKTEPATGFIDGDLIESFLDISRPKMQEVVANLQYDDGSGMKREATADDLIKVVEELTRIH

GSPT1 = GSPT1 (Homo sapiens, UniProt P15170); test: Western blot of GSPT1 in BxPC-3; assay type: cell-based
GSPT1, sequence (Q96SW2 whole entry partner): as the sequence (Q96SW2 whole entry) above
GSPT1, sequence (Q16531 whole entry partner): as the sequence (Q16531 whole entry partner) above
GSPT1, sequence (P15170 whole entry): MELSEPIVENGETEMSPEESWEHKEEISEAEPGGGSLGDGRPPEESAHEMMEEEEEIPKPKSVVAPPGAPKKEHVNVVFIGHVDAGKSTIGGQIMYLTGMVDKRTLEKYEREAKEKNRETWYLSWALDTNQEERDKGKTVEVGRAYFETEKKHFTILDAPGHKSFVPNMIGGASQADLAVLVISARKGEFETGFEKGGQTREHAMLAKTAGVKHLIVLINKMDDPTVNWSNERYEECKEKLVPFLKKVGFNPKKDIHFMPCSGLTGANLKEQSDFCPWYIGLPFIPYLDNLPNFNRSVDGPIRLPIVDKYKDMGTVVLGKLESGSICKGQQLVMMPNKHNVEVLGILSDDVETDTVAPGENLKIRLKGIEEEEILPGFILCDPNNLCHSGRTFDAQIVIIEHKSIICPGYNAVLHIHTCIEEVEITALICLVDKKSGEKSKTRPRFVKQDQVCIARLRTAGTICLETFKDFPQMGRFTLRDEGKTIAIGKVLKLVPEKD
How it was run: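 BxPC-3 cells (500 × 10^3/well) are exposed to the test compound for 16 h and lysed by sonication at 4 °C in Tris/NaCl/Triton/SDS buffer, pH 7.4, with protease and phosphatase inhibitors. After BCA quantitation, SDS-PAGE and PVDF transfer, membranes are probed overnight at 4 °C with anti-GSPT (1:1000) and GAPDH (1:4000). Detection uses near-infrared secondaries, with densitometric quantification.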

BxPC-3 [4] = test: Colony formation assay in BxPC-3; assay type: cell-based; conditions: BxPC-3, 7–10 days
MIA PaCa-2 = test: MTT cytotoxicity assay in MIA PaCa-2; assay type: cell-based; conditions: read-out: IC50 (μM) MIA PaCa-2, 3 days, mean ± SD
How it was run: as §2

STAT3 [5] = molecular target: T1, STAT3; test: Western blot of STAT3 in OVCAR-3; assay type: cell-based; conditions: OVCAR-3, negative control incapable of binding CRBN
How it was run: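 OVCAR-3 cells are seeded at 500 × 10^3/well and treated with the test compound at several concentrations and times (read-out at 12 h). Lysis is by sonication at 4 °C in Tris/NaCl/Triton X-100/SDS buffer, pH 7.4, with protease and phosphatase inhibitors. After BCA quantitation, SDS-PAGE and PVDF transfer, blots are probed for STAT3 (1:1000) and GAPDH (1:4000) and imaged by near-infrared fluorescence.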

MTT assay = assay type: cell-based; conditions: Table S4
STAT3 [6] = molecular target: T1, STAT3; conditions: leukemia and lymphoma cell lines; cited from earlier work
tumor = conditions: within two weeks; cited from earlier work
[7] = Homo sapiens, BXPC-3, 72 h, read-out: IC50 (μM) BxPC-3, MTT assay, 3 days, mean ± SD
[8] = read-out: IC50 (μM) BxPC-3, MTT assay, 3 days, mean ± SD

T1 sequence (P40763 whole entry): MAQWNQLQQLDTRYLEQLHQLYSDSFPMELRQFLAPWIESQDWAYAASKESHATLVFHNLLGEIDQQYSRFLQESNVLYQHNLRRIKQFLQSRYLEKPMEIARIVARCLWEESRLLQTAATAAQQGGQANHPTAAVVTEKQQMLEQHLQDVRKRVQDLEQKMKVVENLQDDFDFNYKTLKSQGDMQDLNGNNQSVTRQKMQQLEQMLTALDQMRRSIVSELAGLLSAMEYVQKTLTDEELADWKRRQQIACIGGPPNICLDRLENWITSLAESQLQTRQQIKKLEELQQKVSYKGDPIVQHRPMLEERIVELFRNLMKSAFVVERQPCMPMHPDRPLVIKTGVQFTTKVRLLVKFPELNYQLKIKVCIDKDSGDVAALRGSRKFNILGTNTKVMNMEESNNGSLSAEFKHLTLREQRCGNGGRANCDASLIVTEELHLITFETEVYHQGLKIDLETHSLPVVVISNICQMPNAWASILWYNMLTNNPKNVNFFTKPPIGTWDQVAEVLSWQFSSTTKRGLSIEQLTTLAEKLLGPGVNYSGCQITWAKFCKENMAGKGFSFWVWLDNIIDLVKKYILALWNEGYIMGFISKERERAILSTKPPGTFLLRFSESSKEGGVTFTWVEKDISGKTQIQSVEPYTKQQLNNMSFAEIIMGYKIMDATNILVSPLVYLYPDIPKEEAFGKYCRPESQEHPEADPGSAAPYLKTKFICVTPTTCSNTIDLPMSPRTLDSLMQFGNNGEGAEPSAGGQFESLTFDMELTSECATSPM

effect on STAT3 expression (STAT3 [1]): did not have any effect
Molecule: O=C(NCCN1CCCCC1)c1cc2c(o1)C(=O)c1ccccc1C2=O [1–6, reference compound]
greater cytotoxicity than napabucasin [2]: > 10 fold

Molecule: O=C1CCC(N2C(=O)c3cccc(NCCCC4CCN(CCNC(=O)c5cc6c(o5)C(=O)c5ccccc5C6=O)CC4)c3C2=O)C(=O)N1 (stereo not shown) [3–6c, N-(2-(4-(3-((2-(2,6-dioxopiperidin-3-yl)-1,3-dioxoisoindolin-4-yl)amino)propyl)piperidin-1-yl)ethyl)-4,9-dioxo-4,9-dihydronaphtho[2,3-b]furan-2-carboxamide]
IC50 (BxPC-3 [3]; [7]): < 1 µM

concentration at which a decrease in STAT3 protein expression was observed (STAT3 [1]; BxPC-3, 16 h treatment): 5 µM
ZFP91 expression at the earlier time point (ZFP91; BxPC-3, 4 h): no effect
GSPT1 protein level (GSPT1): did not degrade
Molecule: O=C1CCC(N2C(=O)c3cccc(NCCCCCC4CCN(CCNC(=O)c5cc6c(o5)C(=O)c5ccccc5C6=O)CC4)c3C2=O)C(=O)N1 (stereo not shown) [3–6d, N-(2-(4-(5-((2-(2,6-dioxopiperidin-3-yl)-1,3-dioxoisoindolin-4-yl)amino)pentyl)piperidin-1-yl)ethyl)-4,9-dioxo-4,9-dihydronaphtho[2,3-b]furan-2-carboxamide]
IC50 (BxPC-3 [3]; [7]): < 1 µM
concentration at which a decrease in pSTAT3 level was achieved (pSTAT3): 1 μM
inhibition of colony formation (BxPC-3 [4]): greater inhibitory activity than napabucasin

Molecule: N-(5-(2-(2,6-dioxopiperidin-3-yl)-1-oxoisoindolin-4-yl)pentyl)-4,9-dioxo-4,9-dihydronaphtho[2,3-b]furan-2-carboxamide [8–1]
IC50 (MIA PaCa-2): 6.4 ± 3.4 µM
IC50 (BxPC-3 [3]; [8]): 13.8 ± 7.7 µM

Molecule: N-(2-(2-(2-((2-(2,6-dioxopiperidin-3-yl)-1,3-dioxoisoindolin-5-yl)amino)ethoxy)ethoxy)ethyl)-4,9-dioxo-4,9-dihydronaphtho[2,3-b]furan-2-carboxamide [6–6c]
IC50 (MIA PaCa-2): 10.5 ± 3 µM
IC50 (BxPC-3 [3]; [8]): 23.8 ± 3.9 µM

effect on STAT3 expression (STAT3 [1]): did not have any effect
Molecule: CN1C(=O)CCC(N2C(=O)c3cccc(NCCCCCC4CCN(CCNC(=O)c5cc6c(o5)C(=O)c5ccccc5C6=O)CC4)c3C2=O)C1=O (stereo not shown) [11–7, N-(2-(4-(5-((2-(1-methyl-2,6-dioxopiperidin-3-yl)-1,3-dioxoisoindolin-4-yl)amino)pentyl)piperidin-1-yl)ethyl)-4,9-dioxo-4,9-dihydronaphtho[2,3-b]furan-2-carboxamide]
concentration at which a decrease in pSTAT3 level was achieved (pSTAT3): 5 μM

ZFP91 protein level (ZFP91; BxPC-3, 16 h, up to 3 μM): no effect
GSPT1 protein level (GSPT1): not affected
Molecule: CC(=O)c1cc2c(o1)C(=O)c1ccccc1C2=O [NP, 2-acetylbenzo[f][1]benzofuran-4,9-dione, reference compound]

Molecule: O=C1CCC(N2C(=O)c3cccc(OCCCCNC(=O)c4cc5c(o4)C(=O)c4ccccc4C5=O)c3C2=O)C(=O)N1 (stereo not shown) [5–5a, N-(4-((2-(2,6-dioxopiperidin-3-yl)-1,3-dioxoisoindolin-4-yl)oxy)butyl)-4,9-dioxo-4,9-dihydronaphtho[2,3-b]furan-2-carboxamide]
fold more potent than 5–5b (BxPC-3 [3]; cytotoxicity IC50): ~2 fold

activity on STAT3 expression compared with XD97 (STAT3 [5]): comparable activity to XD97
Molecule: O=C(NCCOCCOCCNc1cccc2c1C(=O)N(C1CCCNC1=O)C2=O)c1cc2c(o1)C(=O)c1ccccc1C2=O (stereo not shown) [10–5, N-(2-(2-(2-((1,3-dioxo-2-(2-oxopiperidin-3-yl)isoindolin-4-yl)amino)ethoxy)ethoxy)ethyl)-4,9-dioxo-4,9-dihydronaphtho[2,3-b]furan-2-carboxamide]

Molecule: Nc1cccc2c1C(=O)N(C1CCC(=O)NC1=O)C2=O (stereo not shown) [Pomalidomide]
no cytotoxicity in the MTT assay up to (MTT assay): > 30 µM

Molecule: NC(=O)CC[C@H](NC(=O)[C@@H]1CC[C@@H]2CCN(C(=O)CCCCCC#Cc3cccc4c3CN(C3CCC(=O)NC3=O)C4=O)C[C@H](NC(=O)c3cc4cc(C(F)(F)P(=O)(O)O)ccc4[nH]3)C(=O)N21)C(=O)NC(c1ccccc1)c1ccccc1 (stereo partly shown) [SD-36]
DC50 values for STAT3 degradation (in words) (STAT3 [6]): nanomolar
tumor response (tumor): complete tumor regression
